Assay results published in ChEMBL document CHEMBL3593168, “Structure-Based Design of Macrocyclic Coagulation Factor VIIa Inhibitors” (J Med Chem, 2015).

Key:
[1] = biological target: Coagulation factor VII/tissue factor (Homo sapiens, UniProt P08709); assay: Inhibition of human recombinant TF/F7a complex using S2288 as substrate preincubated for 15 mins followed by protein addition measured for 60 mins; assay type: protein-complex assay
Outline: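 Ki measured against recombinant human TF/FVIIa enzyme at room temperature (25 °C) and averaged from two experiments.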

Coagulation factor IX = Coagulation factor IX (Homo sapiens, UniProt P00740); assay: Inhibition of human F9a measured for 30 mins
Outline: (§1)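 Ki measured against purified human enzymes (APC, FXa, FIXa, plasma kallikrein, thrombin, trypsin) at room temperature (25 °C) and averaged from two experiments.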

Coagulation factor X = Coagulation factor X (Homo sapiens, UniProt P00742); assay: Inhibition of human F10a using S2222 as substrate measured for 30 mins; outline: as §1
Prothrombin = Prothrombin (Homo sapiens, UniProt P00734); assay: Inhibition of human thrombin using S2238 as substrate measured for 30 mins; outline: as §1
[2] = biological target: Vitamin K-dependent protein C (Homo sapiens, UniProt P04070); assay: Inhibition of human APC measured for 30 mins; outline: as §1
Trypsin = Trypsin (Homo sapiens, UniProt P07477+P07478+P35030); assay: Inhibition of human trypsin measured for 30 mins; assay type: protein assay; outline: as §1
Plasma kallikrein = Plasma kallikrein (Homo sapiens, UniProt P03952); assay: Inhibition of human plasma kallikrein using S2302 as substrate measured for 30 mins; outline: as §1
Kallikrein-1 = Kallikrein-1 (Homo sapiens, UniProt P06870); assay: Inhibition of human tissue kallikrein 1 measured for 30 mins
Outline: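 Purified human tissue kallikrein-1 assayed at 37 °C. Ki averaged from two experiments.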

Plasma = assay: Anticoagulant activity in F7-deficient human plasma assessed as concentration required to double prothrombin time; assay type: functional

Sequence of Coagulation factor IX (P00740 47-191 limits assumed): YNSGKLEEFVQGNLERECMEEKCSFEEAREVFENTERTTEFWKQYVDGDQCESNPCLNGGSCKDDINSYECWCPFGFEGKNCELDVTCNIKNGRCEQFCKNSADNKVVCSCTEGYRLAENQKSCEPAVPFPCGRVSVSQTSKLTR
Sequence of Coagulation factor IX (P00740 227-461 limits assumed): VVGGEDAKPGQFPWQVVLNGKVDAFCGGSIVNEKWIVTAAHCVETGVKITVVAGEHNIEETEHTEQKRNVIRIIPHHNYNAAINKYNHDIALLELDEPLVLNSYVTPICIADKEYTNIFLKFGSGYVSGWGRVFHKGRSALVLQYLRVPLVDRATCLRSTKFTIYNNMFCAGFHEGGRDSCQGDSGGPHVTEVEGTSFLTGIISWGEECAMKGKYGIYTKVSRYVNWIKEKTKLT
Sequence of Plasma kallikrein (P03952 20-390 limits assumed): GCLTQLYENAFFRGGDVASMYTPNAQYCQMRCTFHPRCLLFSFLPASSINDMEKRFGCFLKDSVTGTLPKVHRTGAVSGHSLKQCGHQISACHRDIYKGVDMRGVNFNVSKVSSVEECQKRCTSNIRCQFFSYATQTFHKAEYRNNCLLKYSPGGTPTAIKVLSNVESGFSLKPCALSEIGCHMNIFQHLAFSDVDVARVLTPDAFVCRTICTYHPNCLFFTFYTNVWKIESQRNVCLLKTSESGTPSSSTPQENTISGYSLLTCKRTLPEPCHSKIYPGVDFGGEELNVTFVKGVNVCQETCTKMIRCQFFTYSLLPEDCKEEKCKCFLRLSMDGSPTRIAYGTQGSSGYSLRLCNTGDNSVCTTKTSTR
Sequence of Plasma kallikrein (P03952 391-638 limits assumed): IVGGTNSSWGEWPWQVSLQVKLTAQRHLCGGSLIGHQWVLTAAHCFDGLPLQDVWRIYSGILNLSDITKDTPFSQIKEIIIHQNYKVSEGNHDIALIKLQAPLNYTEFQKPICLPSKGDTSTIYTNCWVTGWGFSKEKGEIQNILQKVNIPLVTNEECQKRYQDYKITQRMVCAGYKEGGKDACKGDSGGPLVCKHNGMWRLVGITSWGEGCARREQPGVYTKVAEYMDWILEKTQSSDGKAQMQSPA
Sequence of Coagulation factor X (P00742 41-179 limits assumed): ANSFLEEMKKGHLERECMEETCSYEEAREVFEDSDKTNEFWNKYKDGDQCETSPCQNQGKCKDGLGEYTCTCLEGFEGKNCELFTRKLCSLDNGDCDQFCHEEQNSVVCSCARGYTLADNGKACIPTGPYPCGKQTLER
Sequence of Coagulation factor X (P00742 235-488 limits assumed): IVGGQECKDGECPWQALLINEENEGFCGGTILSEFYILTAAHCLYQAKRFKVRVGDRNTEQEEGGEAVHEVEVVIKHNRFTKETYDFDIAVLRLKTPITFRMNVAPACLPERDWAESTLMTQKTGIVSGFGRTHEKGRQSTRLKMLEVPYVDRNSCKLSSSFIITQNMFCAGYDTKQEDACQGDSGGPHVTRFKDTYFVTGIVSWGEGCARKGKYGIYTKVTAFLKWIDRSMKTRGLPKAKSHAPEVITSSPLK
Sequence of Coagulation factor VII/tissue factor (P08709 61-212 limits assumed): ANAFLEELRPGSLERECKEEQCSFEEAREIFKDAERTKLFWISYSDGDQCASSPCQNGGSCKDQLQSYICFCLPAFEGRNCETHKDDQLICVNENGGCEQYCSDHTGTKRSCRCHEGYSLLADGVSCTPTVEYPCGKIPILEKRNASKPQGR
Sequence of Coagulation factor VII/tissue factor (P08709 213-466 limits assumed): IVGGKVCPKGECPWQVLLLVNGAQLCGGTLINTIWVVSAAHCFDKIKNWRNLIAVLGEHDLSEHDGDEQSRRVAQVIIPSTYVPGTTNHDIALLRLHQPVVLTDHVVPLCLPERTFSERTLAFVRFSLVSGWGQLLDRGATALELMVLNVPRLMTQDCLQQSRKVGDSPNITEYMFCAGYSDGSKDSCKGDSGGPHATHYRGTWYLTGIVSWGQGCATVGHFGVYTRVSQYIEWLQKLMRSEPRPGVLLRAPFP
Sequence of Coagulation factor VII/tissue factor (P13726 33-295 partner limits assumed): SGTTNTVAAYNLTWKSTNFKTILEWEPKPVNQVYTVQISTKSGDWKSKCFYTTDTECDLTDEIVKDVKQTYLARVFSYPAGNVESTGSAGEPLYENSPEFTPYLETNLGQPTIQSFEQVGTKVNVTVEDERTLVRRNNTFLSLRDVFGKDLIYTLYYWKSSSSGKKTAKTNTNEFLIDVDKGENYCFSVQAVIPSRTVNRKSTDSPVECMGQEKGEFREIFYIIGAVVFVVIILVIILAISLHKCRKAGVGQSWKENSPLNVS
Sequence of Vitamin K-dependent protein C (P04070 43-197 limits assumed): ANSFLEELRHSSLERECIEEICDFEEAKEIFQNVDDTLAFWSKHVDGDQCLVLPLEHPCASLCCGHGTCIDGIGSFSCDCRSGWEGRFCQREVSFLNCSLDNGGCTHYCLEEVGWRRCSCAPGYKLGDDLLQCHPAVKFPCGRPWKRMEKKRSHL
Sequence of Vitamin K-dependent protein C (P04070 212-461 limits assumed): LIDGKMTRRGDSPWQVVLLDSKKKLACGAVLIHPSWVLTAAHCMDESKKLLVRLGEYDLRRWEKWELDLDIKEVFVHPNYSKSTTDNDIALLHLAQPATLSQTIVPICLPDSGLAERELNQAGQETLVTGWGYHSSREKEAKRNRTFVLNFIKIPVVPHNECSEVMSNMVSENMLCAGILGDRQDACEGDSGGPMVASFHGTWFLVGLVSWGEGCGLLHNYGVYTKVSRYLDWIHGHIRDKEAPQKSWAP
Sequence of Kallikrein-1 (P06870 whole entry): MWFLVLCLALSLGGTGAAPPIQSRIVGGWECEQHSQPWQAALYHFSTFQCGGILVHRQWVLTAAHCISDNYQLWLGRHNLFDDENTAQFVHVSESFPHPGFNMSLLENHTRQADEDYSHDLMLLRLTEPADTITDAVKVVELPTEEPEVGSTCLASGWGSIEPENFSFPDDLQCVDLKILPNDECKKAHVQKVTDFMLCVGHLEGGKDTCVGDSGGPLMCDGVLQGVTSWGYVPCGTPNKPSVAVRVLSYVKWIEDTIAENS

| SMILES | Ki [1] [nM] | Ki (Coagulation factor IX) [nM] | Ki (Coagulation factor X) [nM] | Ki (Prothrombin) [nM] | Ki [2] [nM] | Ki (Trypsin) [nM] | Ki (Plasma kallikrein) [nM] | Ki (Kallikrein-1) [nM] | 2PT (Plasma) [µM] |
| --- | --- | --- | --- | --- | --- | --- | --- | --- | --- |
| Nc1nccc2cc(NC3C(=O)NCc4cccc(c4)NC(=O)CCCOc4ccc3cc4)ccc12 (stereo not drawn) | 4600 |  |  |  |  |  |  |  |  |
| Nc1nccc2cc(NC3C(=O)NCc4cccc(c4)NC(=O)CCCCc4ccc3cc4)ccc12 (stereo not drawn) | 6100 |  |  |  |  |  |  |  |  |
| Nc1nccc2cc(N[C@H]3C(=O)NCc4cccc(c4)NC(=O)CCCc4ccc3cc4)ccc12 | 400 | > 35000 | > 9000 | > 13000 | 2800 | > 6000 | > 6000 | 18 | 26 |
| Nc1nccc2cc(NC(C(=O)NCc3ccccc3)c3ccccc3)ccc12 (stereo not drawn) | 54000 |  |  |  |  |  |  |  |  |
| CCS(=O)(=O)c1ccc2cc1CNC(=O)[C@H](Nc1ccc3c(N)nccc3c1)c1ccc(cc1)CCCC(=O)N2 | 8 | > 35000 | 3200 | 5800 | 1300 | 3600 | 4600 | 100 | 1.6 |
| CC(C)S(=O)(=O)c1ccc2cc1CNC(=O)[C@H](Nc1ccc3c(N)nccc3c1)c1ccc(cc1)CCCC(=O)N2 | 5.2 | > 35000 | 3300 | 4000 | 1800 | 3000 | 3600 | 100 | 1.4 |
| CCS(=O)(=O)c1ccc2cc1CNC(=O)[C@H](Nc1ccc(C(=N)N)cc1)c1ccc(cc1)CCCC(=O)N2 | 0.7 | 34000 | 5500 | 180 | 41 | 58 | 50 | 1900 | 0.42 |
| CCS(=O)(=O)c1ccc2cc1CNC(=O)[C@H](Nc1ccc3c(N)nccc3c1)c1ccc(c(C)c1)CCCC(=O)N2 | 1.6 | 16000 | 1000 | 6700 | 830 | 2700 | 1700 | 100 | 1.2 |
| CC(C)(C)S(=O)(=O)c1ccc2cc1CNC(=O)C(Nc1ccc3c(N)nccc3c1)c1ccc(cc1)CCCC(=O)N2 (racemic) | 30 | > 35000 | 4800 | > 13000 | 14000 | > 6000 | > 6000 | 22 | 8.6 |

The next lines start with results.

| Ki [1] [nM] | Ki (Coagulation factor IX) [nM] | Ki (Coagulation factor X) [nM] | Ki (Prothrombin) [nM] | Ki [2] [nM] | Ki (Trypsin) [nM] | Ki (Plasma kallikrein) [nM] | Ki (Kallikrein-1) [nM] | SMILES | 2PT (Plasma) [µM] |
| --- | --- | --- | --- | --- | --- | --- | --- | --- | --- |
| 920 |  |  |  |  |  |  |  | Nc1nccc2cc(NC3C(=O)NCc4cccc(c4)NC(=O)CCCc4ccc3cc4)ccc12 (stereo not drawn) |  |
| > 18000 |  |  |  |  |  |  |  | Nc1nccc2cc(N[C@@H]3C(=O)NCc4cccc(c4)NC(=O)CCCc4ccc3cc4)ccc12 |  |
| 4600 |  |  |  |  |  |  |  | Nc1nccc2cc(NC3C(=O)NCc4cccc(c4)NC(=O)CCc4ccc3cc4)ccc12 (stereo not drawn) |  |
| 10000 |  |  |  |  |  |  |  | CC(=O)Nc1cccc(CNC(=O)C(Nc2ccc3c(N)nccc3c2)c2ccccc2)c1 (stereo not drawn) |  |
| 8 |  |  |  |  |  |  |  | CC(=O)Nc1ccc(S(=O)(=O)C(C)C)c([C@H]2CCCN2C(=O)[C@H](Nc2ccc3c(N)nccc3c2)c2ccccc2)c1 | 12 |
